Assay results taken from ChEMBL document CHEMBL1914380, “Polyalkoxybenzenes from plants. 5. Parsley seed extract in synthesis of azapodophyllotoxins featuring strong tubulin destabilizing activity in the sea urchin embryo and cell culture assays” (J Med Chem, 2011).
pIC50: −log10 of the molar value. Active and inactive are the calls of the source. No cut-off for these calls is given here.

Columns and labels:
Paracentrotus lividus [1] = test: Antimitotic activity against Paracentrotus lividus embryo assessed as cleavage arrest up to 4 uM […] followed by 45 to 60 mins before the first mitotic cycle completion by sea urchin embryo assay; assay type: functional, organism-based
Paracentrotus lividus [2] = test: Antimitotic activity against Paracentrotus lividus embryo assessed as cleavage alteration up to 4 uM […] followed by 45 to 60 mins before the first mitotic cycle completion by sea urchin embryo assay; assay type: functional, organism-based
Paracentrotus lividus [3] = test: Antimitotic activity against Paracentrotus lividus embryo assessed as embryo spinning up to 4 uM […] followed by 45 to 60 mins before the first mitotic cycle completion by sea urchin embryo assay; assay type: functional, organism-based
Paracentrotus lividus [4] = test: Antimitotic activity against Paracentrotus lividus embryo assessed as cleavage arrest treated 10 to 25 mins post fertilization followed by 45 to 60 mins before the first mitotic cycle completion by sea urchin embryo assay; assay type: functional
Paracentrotus lividus [5] = test: Antimitotic activity against Paracentrotus lividus embryo assessed as cleavage alteration treated 10 to 25 mins post fertilization followed by 45 to 60 mins before the first mitotic cycle completion by sea urchin embryo assay; assay type: functional
A549 [6] = test: Inhibition of microtubule polymerization in human A549 cells assessed as total disruption of interphase microtubule network at 1 uM after 8 hrs by immunofluorescence microscopy; assay type: cell-based
Outline: (§1)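 A549 cells incubated 8 h with compound at 0.1, 0.5, 1 and 5 μM; DMSO vehicle as negative control. Microtubules labelled by indirect immunofluorescence and examined by fluorescence microscopy. Value is the concentration giving total interphase microtubule disassembly, from three independent experiments.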

A549 [7] = test: Inhibition of microtubule polymerization in human A549 cells assessed as total disruption of interphase microtubule network at 5 uM after 8 hrs by immunofluorescence microscopy; assay type: cell-based; outline: as §1
Paracentrotus lividus [8] = test: Antimitotic activity against Paracentrotus lividus embryo assessed as embryo spinning treated 10 to 25 mins post fertilization followed by 45 to 60 mins before the first mitotic cycle completion by sea urchin embryo assay; assay type: functional
A549 [9] = test: Inhibition of microtubule polymerization in human A549 cells assessed as total disruption of interphase microtubule network at 0.5 uM after 8 hrs by immunofluorescence microscopy; assay type: cell-based; outline: as §1
A549 [10] = test: Cytotoxicity against human A549 cells assessed as cell viability after 24 hrs by MTT assay; assay type: functional, cell-based; details: A549, 24 h
Outline: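 A549 human lung carcinoma cells; growth inhibition measured by MTT assay. IC50 derived from dose-response curves, mean ± SD of three independent experiments.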

A549 [11] = test: Inhibition of microtubule polymerization in human A549 cells assessed as total disruption of interphase microtubule network at 0.1 uM after 8 hrs by immunofluorescence microscopy; assay type: cell-based; outline: as §1

With `COc1cc(C2C3=C(COC3=O)Nc3[nH]ncc32)cc(OC)c1OC` (stereo not given) the Activity (Paracentrotus lividus [1]) was “inactive”, the Activity (Paracentrotus lividus [2]) was “inactive” and the Activity (Paracentrotus lividus [3]) was “inactive”.

`COc1cc([C@H]2C3=C(COC3=O)Nc3cc4c(cc32)OCO4)cc2c1OCO2` gave an EC (Paracentrotus lividus [4]) of 50 nM and an EC (Paracentrotus lividus [5]) of 5 nM.

In the case of `COc1cc(C2C3=C(COC3=O)Nc3cc4c(c(OC)c32)OCO4)cc(OC)c1OC` (stereo not given), the inhibition (A549 [6]) was “Active”, the inhibition (A549 [7]) was “Active” and the EC (Paracentrotus lividus [8]) was greater than 2000 nM. For the same compound, the EC (Paracentrotus lividus [4]) was greater than 2000 nM, the inhibition (A549 [9]) was “Active” and the EC (Paracentrotus lividus [5]) was 2000 nM. The pIC50 (A549 [10]) was 6.54 and the inhibition (A549 [11]) was “Active”.

For `COc1c(C2C3=C(COC3=O)Nc3[nH]nc(C)c32)cc2c(c1OC)OCO2` (stereo not given), the Activity (Paracentrotus lividus [1]) was “inactive”, the Activity (Paracentrotus lividus [2]) was “inactive” and the Activity (Paracentrotus lividus [3]) was “inactive”.

For `COc1cc(C2C3=C(COC3=O)Nc3[nH]nc(C)c32)cc(OC)c1OC` (stereo not given), the Activity (Paracentrotus lividus [1]) was “inactive”, the Activity (Paracentrotus lividus [2]) was “inactive” and the Activity (Paracentrotus lividus [3]) was “inactive”.

`COc1cc(C2C3=C(COC3=O)Nc3cc4c(cc32)OCO4)c(OC)c2c1OCO2` (stereo not given) was tested, and the EC (Paracentrotus lividus [8]) was greater than 5000 nM, the EC (Paracentrotus lividus [4]) was 2000 nM and the EC (Paracentrotus lividus [5]) was 1000 nM.

`COc1cc([C@@H]2C3=C(COC3=O)Nc3cc4c(cc32)OCO4)cc2c1OCO2` was tested, and the EC (Paracentrotus lividus [8]) was 50 nM, the EC (Paracentrotus lividus [4]) was 200 nM and the EC (Paracentrotus lividus [5]) was 50 nM.

Work on `COc1cc(OC)cc(C2C3=C(COC3=O)Nc3cc(OC)ccc32)c1` (stereo not given) yielded an EC (Paracentrotus lividus [8]) of 200 nM, an EC (Paracentrotus lividus [4]) of 10 nM and an EC (Paracentrotus lividus [5]) of 2 nM.

With `COc1cc(C2C3=C(O)OCC3=Nc3cc4c(cc32)OCCO4)cc(OC)c1OC` (stereo not given) the inhibition (A549 [6]) was “Active”, the inhibition (A549 [7]) was “Active” and the EC (Paracentrotus lividus [8]) was 1000 nM. The EC (Paracentrotus lividus [4]) was 1000 nM, the inhibition (A549 [9]) was “Active” and the EC (Paracentrotus lividus [5]) was 200 nM. The pIC50 (A549 [10]) was 8.04 and the inhibition (A549 [11]) was “Active”.

Compound `COc1ccc(C2C3=C(COC3=O)Nc3cc4c(c(OC)c32)OCO4)cc1` (stereo not given) has an EC (Paracentrotus lividus [8]) greater than 2000 nM, an EC (Paracentrotus lividus [4]) greater than 2000 nM and an EC (Paracentrotus lividus [5]) of 2000 nM.

`COc1cc(C2C3=C(COC3=O)Nc3cn(C)nc32)c(OC)c2c1OCO2` (stereo not given) was tested, and the Activity (Paracentrotus lividus [1]) was “inactive”, the Activity (Paracentrotus lividus [2]) was “inactive” and the Activity (Paracentrotus lividus [3]) was “inactive”.

With `COc1cc(C2C3=C(COC3=O)Nc3cn(C)nc32)cc2c1OCO2` (stereo not given) the Activity (Paracentrotus lividus [1]) was “inactive”, the Activity (Paracentrotus lividus [2]) was “inactive” and the Activity (Paracentrotus lividus [3]) was “inactive”.

`COc1cc(C2C3=C(COC3=O)Nc3[nH]nc(C)c32)c(OC)c2c1OCO2` (stereo not given) was tested, and the Activity (Paracentrotus lividus [1]) was “inactive”, the Activity (Paracentrotus lividus [2]) was “inactive” and the Activity (Paracentrotus lividus [3]) was “inactive”.

For `COc1cc(C2C3=C(COC3=O)Nc3c2ccc2c3CCCC2)cc2c1OCO2` (stereo not given), the EC (Paracentrotus lividus [8]) was 100 nM, the EC (Paracentrotus lividus [4]) was 50 nM and the EC (Paracentrotus lividus [5]) was 5 nM. For the same compound, the pIC50 (A549 [10]) was 6.80.

For `COc1cc(-c2c3c(nc4c5c(ccc24)CCCC5)COC3=O)cc2c1OCO2`, the EC (Paracentrotus lividus [8]) was 5000 nM, the EC (Paracentrotus lividus [4]) was 2000 nM and the EC (Paracentrotus lividus [5]) was 200 nM.

`COc1ccc(C2C3=C(O)OCC3=Nc3cc4c(cc32)OCO4)cc1` (stereo not given) gave an EC (Paracentrotus lividus [8]) of 2000 nM, an EC (Paracentrotus lividus [4]) of 200 nM and an EC (Paracentrotus lividus [5]) of 50 nM. It also gave a pIC50 (A549 [10]) of less than 5.49.

For `COc1cc(-c2c3c(nc4cc5c(cc24)CCC5)COC3=O)cc2c1OCO2`, the EC (Paracentrotus lividus [8]) was greater than 5000 nM, the EC (Paracentrotus lividus [4]) was 1000 nM and the EC (Paracentrotus lividus [5]) was 100 nM.

`COc1ccc2c(c1)C(c1cc(OC)c3c(c1)OCO3)C1=C(COC1=O)N2` (stereo not given) was tested, and the inhibition (A549 [6]) was “Active”, the inhibition (A549 [7]) was “Active” and the EC (Paracentrotus lividus [8]) was 500 nM. For the same compound, the EC (Paracentrotus lividus [4]) was 50 nM, the inhibition (A549 [9]) was “Active” and the EC (Paracentrotus lividus [5]) was 10 nM. For the same compound, the pIC50 (A549 [10]) was 6.55 and the inhibition (A549 [11]) was “Active”.
